{
  "source": "ChEMBL document CHEMBL3244382",
  "about": "“Structural requirements for antileukemic activity among the naturally occurring and semisynthetic maytansinoids” (J Med Chem, 1978)",
  "key": {"Mus musculus [1]": {"tested_on": "Mus musculus", "assay": "Toxicity in PS mouse allografted with mouse P388 cells assessed as change in body weight at 3.1 ug/kg relative to control", "assay_type": "organism-based", "conditions": "in vivo, 0.0031 mg/kg", "summary_of_the_method": "(§1)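 P388 (PS) leukemia in mice, 6 mice per dose group. Weight change is the difference in grams between treated and control animals. Survivors are recorded on toxicity day, normally 4 days after the first injection.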"}, "Mus musculus [2]": {"tested_on": "Mus musculus", "assay": "Toxicity in PS mouse allografted with mouse P388 cells assessed as survival at 50 ug/kg after 4 days", "assay_type": "organism-based", "conditions": "in vivo, 0.05 mg/kg, 96 h", "summary_of_the_method": "(§2)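 PS (P388) leukemic mice, six started per dose group. Toxicity scored as survivors on the toxicity day over the number of mice started. The toxicity day is normally 4 days after the first injection.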"}, "Mus musculus [3]": {"tested_on": "Mus musculus", "assay": "Toxicity in PS mouse allografted with mouse P388 cells assessed as survival at 100 ug/kg after 4 days", "assay_type": "organism-based", "conditions": "in vivo, 0.1 mg/kg, 96 h", "summary_of_the_method": "as §2"}, "Mus musculus [4]": {"tested_on": "Mus musculus", "assay": "Toxicity in PS mouse allografted with mouse P388 cells assessed as survival at 25 ug/kg after 4 days", "assay_type": "organism-based", "conditions": "in vivo, 0.025 mg/kg, 96 h", "summary_of_the_method": "as §2"}, "Mus musculus [5]": {"tested_on": "Mus musculus", "assay": "Toxicity in PS mouse allografted with mouse P388 cells assessed as survival at 12.5 ug/kg after 4 days", "assay_type": "organism-based", "conditions": "in vivo, 0.0125 mg/kg, 96 h", "summary_of_the_method": "as §2"}, "Mus musculus [6]": {"tested_on": "Mus musculus", "assay": "Toxicity in PS mouse allografted with mouse P388 cells assessed as survival at 6.2 ug/kg after 4 days", "assay_type": "organism-based", "conditions": "in vivo, 0.0062 mg/kg, 96 h", "summary_of_the_method": "as §2"}, "Mus musculus [7]": {"tested_on": "Mus musculus", "assay": "Toxicity in PS mouse allografted with mouse P388 cells assessed as survival at 3.1 ug/kg after 4 days", "assay_type": "organism-based", "conditions": "in vivo, 0.0031 mg/kg, 96 h", "summary_of_the_method": "as §2"}, "Mus musculus [8]": {"tested_on": "Mus musculus", "assay": "Toxicity in PS mouse allografted with mouse P388 cells assessed as survival at 200 ug/kg after 4 days", "assay_type": "organism-based", "conditions": "in vivo, 0.2 mg/kg, 96 h", "summary_of_the_method": "as §2"}, "Mus musculus [9]": {"tested_on": "Mus musculus", "assay": "Toxicity in PS mouse allografted with mouse P388 cells assessed as survival at 1.8 ug/kg after 4 days", "assay_type": "organism-based", "conditions": "in vivo, 0.0018 mg/kg, 96 h", "summary_of_the_method": "as §2"}, "Mus musculus [10]": {"tested_on": "Mus musculus", "assay": "Toxicity in PS mouse allografted with mouse P388 cells assessed as survival at 0.9 ug/kg after 4 days", "assay_type": "organism-based", "conditions": "in vivo, 0.0009 mg/kg, 96 h", "summary_of_the_method": "as §2"}, "Mus musculus [11]": {"tested_on": "Mus musculus", "assay": "Toxicity in PS mouse allografted with mouse P388 cells assessed as change in body weight at 100 ug/kg relative to control", "assay_type": "organism-based", "conditions": "in vivo, 0.1 mg/kg", "summary_of_the_method": "as §1"}, "Mus musculus [12]": {"tested_on": "Mus musculus", "assay": "Toxicity in PS mouse allografted with mouse P388 cells assessed as change in body weight at 50 ug/kg relative to control", "assay_type": "organism-based", "conditions": "in vivo, 0.05 mg/kg", "summary_of_the_method": "as §1"}, "Mus musculus [13]": {"tested_on": "Mus musculus", "assay": "Toxicity in PS mouse allografted with mouse P388 cells assessed as change in body weight at 25 ug/kg relative to control", "assay_type": "organism-based", "conditions": "in vivo, 0.025 mg/kg", "summary_of_the_method": "as §1"}, "Mus musculus [14]": {"tested_on": "Mus musculus", "assay": "Toxicity in PS mouse allografted with mouse P388 cells assessed as change in body weight at 12.5 ug/kg relative to control", "assay_type": "organism-based", "conditions": "in vivo, 0.0125 mg/kg", "summary_of_the_method": "as §1"}, "Mus musculus [15]": {"tested_on": "Mus musculus", "assay": "Toxicity in PS mouse allografted with mouse P388 cells assessed as change in body weight at 6.2 ug/kg relative to control", "assay_type": "organism-based", "conditions": "in vivo, 0.0062 mg/kg", "summary_of_the_method": "as §1"}, "Mus musculus [16]": {"tested_on": "Mus musculus", "assay": "Toxicity in PS mouse allografted with mouse P388 cells assessed as change in body weight at 200 ug/kg relative to control", "assay_type": "organism-based", "conditions": "in vivo, 0.2 mg/kg", "summary_of_the_method": "as §1"}, "Mus musculus [17]": {"tested_on": "Mus musculus", "assay": "Toxicity in PS mouse allografted with mouse P388 cells assessed as change in body weight at 1.8 ug/kg relative to control", "assay_type": "organism-based", "conditions": "in vivo, 0.0018 mg/kg", "summary_of_the_method": "as §1"}, "Mus musculus [18]": {"tested_on": "Mus musculus", "assay": "Toxicity in PS mouse allografted with mouse P388 cells assessed as change in body weight at 0.9 ug/kg relative to control", "assay_type": "organism-based", "conditions": "in vivo, 0.0009 mg/kg", "summary_of_the_method": "as §1"}, "P388 [19]": {"tested_on": "P388", "assay": "Antitumor activity against mouse P388 cells allografted in PS mouse assessed as median survival time at 100 ug/kg relative to control", "assay_type": "functional", "summary_of_the_method": "(§3)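 P388 leukemia (PS) in mice, six mice started per dose group. Read-out is T/C: median survival time of the treated group divided by that of the untreated control group, expressed as a percent. The NIH protocol counts a compound as active when T/C > 125%.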"}, "P388 [20]": {"tested_on": "P388", "assay": "Antitumor activity against mouse P388 cells allografted in PS mouse assessed as median survival time at 50 ug/kg relative to control", "assay_type": "functional", "summary_of_the_method": "as §3"}, "P388 [21]": {"tested_on": "P388", "assay": "Antitumor activity against mouse P388 cells allografted in PS mouse assessed as median survival time at 25 ug/kg relative to control", "assay_type": "functional", "summary_of_the_method": "as §3"}, "P388 [22]": {"tested_on": "P388", "assay": "Antitumor activity against mouse P388 cells allografted in PS mouse assessed as median survival time at 12.5 ug/kg relative to control", "assay_type": "functional", "summary_of_the_method": "as §3"}, "P388 [23]": {"tested_on": "P388", "assay": "Antitumor activity against mouse P388 cells allografted in PS mouse assessed as median survival time at 6.2 ug/kg relative to control", "assay_type": "functional", "summary_of_the_method": "as §3"}, "P388 [24]": {"tested_on": "P388", "assay": "Antitumor activity against mouse P388 cells allografted in PS mouse assessed as median survival time at 3.1 ug/kg relative to control", "assay_type": "functional", "summary_of_the_method": "as §3"}, "P388 [25]": {"tested_on": "P388", "assay": "Antitumor activity against mouse P388 cells allografted in PS mouse assessed as median survival time at 200 ug/kg relative to control", "assay_type": "functional", "summary_of_the_method": "as §3"}, "P388 [26]": {"tested_on": "P388", "assay": "Antitumor activity against mouse P388 cells allografted in PS mouse assessed as median survival time at 1.8 ug/kg relative to control", "assay_type": "functional", "summary_of_the_method": "as §3"}, "P388 [27]": {"tested_on": "P388", "assay": "Antitumor activity against mouse P388 cells allografted in PS mouse assessed as median survival time at 0.9 ug/kg relative to control", "assay_type": "functional", "summary_of_the_method": "as §3"}, "KB": {"tested_on": "KB", "assay": "Cytotoxicity against human KB cells", "assay_type": "functional", "conditions": "read-out: ED50 (the source's name)"}, "Tubulin (Homo sapiens)": {"molecular_target": "Tubulin (Homo sapiens) (UniProt P68371+Q9H4B7+P0DPH7+P68366+Q13509+Q71U36+P04350+Q3ZCM7+P07437+P68363+Q9BQE3+Q6PEY2+Q13885+Q9BVA1+Q9BUF5)", "assay": "Inhibition of brain tubulin polymerization (unknown origin) at 37 degC by spectrophotometry"}, "Paracentrotus lividus": {"tested_on": "Paracentrotus lividus", "assay": "Antimitotic activity against sea urchin eggs assessed as drug level causing inhibition of mitosis", "assay_type": "functional", "conditions": "Egg"}},
  "note": "The source made the active and inactive calls.",
  "data": [
    {"smiles": "COc1cc2cc(c1Cl)N(C)C(=O)C[C@H](OC(=O)CBr)[C@]1(C)O[C@H]1[C@H](C)[C@@H]1C[C@@](O)(NC(=O)O1)[C@H](OC)/C=C/C=C(\\C)C2", "values": [
      {"measurement": "Activity", "setting": "Mus musculus [1]", "result": -0.2, "unit": "g"},
      {"measurement": "Activity", "setting": "Mus musculus [2]", "result": "Non-toxic"},
      {"measurement": "Activity", "setting": "Mus musculus [3]", "result": "Non-toxic"},
      {"measurement": "Activity", "setting": "Mus musculus [4]", "result": "Non-toxic"},
      {"measurement": "Activity", "setting": "Mus musculus [5]", "result": "Non-toxic"},
      {"measurement": "Activity", "setting": "Mus musculus [6]", "result": "Non-toxic"},
      {"measurement": "Activity", "setting": "Mus musculus [7]", "result": "Non-toxic"},
      {"measurement": "Activity", "setting": "Mus musculus [8]", "result": "Toxic"},
      {"measurement": "Activity", "setting": "Mus musculus [9]", "result": "Non-toxic"},
      {"measurement": "Activity", "setting": "Mus musculus [10]", "result": "Non-toxic"},
      {"measurement": "Activity", "setting": "Mus musculus [11]", "result": -1.3, "unit": "g"},
      {"measurement": "Activity", "setting": "Mus musculus [12]", "result": -0.3, "unit": "g"},
      {"measurement": "Activity", "setting": "Mus musculus [13]", "result": -0.5, "unit": "g"},
      {"measurement": "Activity", "setting": "Mus musculus [14]", "result": -0.3, "unit": "g"},
      {"measurement": "Activity", "setting": "Mus musculus [15]", "result": 0.2, "unit": "g"},
      {"measurement": "Activity", "setting": "Mus musculus [16]", "result": -2.5, "unit": "g"},
      {"measurement": "Activity", "setting": "Mus musculus [17]", "result": -0.6, "unit": "g"},
      {"measurement": "Activity", "setting": "Mus musculus [18]", "result": -0.4, "unit": "g"},
      {"measurement": "T/C", "setting": "P388 [19]", "result": 232, "unit": "%"},
      {"measurement": "T/C", "setting": "P388 [20]", "result": 189, "unit": "%"},
      {"measurement": "T/C", "setting": "P388 [21]", "result": 162, "unit": "%"},
      {"measurement": "T/C", "setting": "P388 [22]", "result": 153, "unit": "%"},
      {"measurement": "T/C", "setting": "P388 [23]", "result": 146, "unit": "%"},
      {"measurement": "T/C", "setting": "P388 [24]", "result": 130, "unit": "%"},
      {"measurement": "T/C", "setting": "P388 [25]", "result": "< 80", "unit": "%"},
      {"measurement": "T/C", "setting": "P388 [26]", "result": 131, "unit": "%"},
      {"measurement": "T/C", "setting": "P388 [27]", "result": 129, "unit": "%"},
      {"measurement": "EC50", "setting": "KB", "result": 0.44, "unit": "ng/mL"},
      {"measurement": "inhibition", "setting": "Tubulin (Homo sapiens)", "result": "Active"},
      {"measurement": "Activity", "setting": "Paracentrotus lividus", "result": 1, "unit": "×10⁻⁸ mol/L"}
    ]}
  ]
}
